In ChEMBL document CHEMBL3734720, “Synthesis of thiophene-thiosemicarbazone derivatives and evaluation of their in vitro and in vivo antitumor activities” (Eur J Med Chem, 2015):

Columns and labels:
786-0 [1] = assay: Induction of cell death in human 786-0 cells assessed as loss of cell membrane integrity at 50 uM after 24 hrs by annexin V/7-amino-actinomycin D double staining based flow cytometric analysis (reference value: 3.6+/- 0.8%); format: functional
MCF7 = assay: Antiproliferative activity against human MCF7 cells assessed as growth inhibition after 48 hrs by SRB assay; format: functional; conditions: MCF7, 48 h
How it was run: (§1)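 Cells exposed 48 h at 37 °C, 5% CO2 to 0.25, 2.5, 25 and 250 µg/mL in DMSO/RPMI (final DMSO 0.1%); doxorubicin standard at 0.025–25 µg/mL. Plates fixed with 50% TCA before (T0) and after treatment; protein content read by sulforhodamine B at 540 nm. GI50 (µM) from nonlinear regression of concentration–response curves; triplicate.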

786-0 [2] = assay: Induction of cell death in human 786-0 cells assessed as phosphatidylserine externalization at 50 uM after 18 hrs by annexin V/7-amino-actinomycin D double staining based flow cytometric analysis (reference value: 7.2 +/- 1.4%); format: functional
[3] = Antitumor activity against mouse EAT implanted in Balb/C mouse assessed as change in paw volume at 300 mg/kg, po administered on day 3 post tumor inoculation measured on day 6 by plethysmometer analysis (reference value: 86.1 +/- 5.7%); format: functional
[4] = Antitumor activity against mouse EAT implanted in Balb/C mouse assessed as change in paw volume at 100 mg/kg, po administered on day 3 post tumor inoculation measured on day 12 by plethysmometer analysis (reference value: 125.5 +/- 7.5%); format: functional
[5] = Antitumor activity against mouse EAT implanted in Balb/C mouse assessed as change in paw volume at 300 mg/kg, po administered on day 3 post tumor inoculation measured on day 3 by plethysmometer analysis (reference value: 40.2 +/- 7.0%); format: functional
[6] = Antitumor activity against mouse EAT implanted in Balb/C mouse assessed as change in paw volume at 100 mg/kg, po administered on day 3 post tumor inoculation measured on day 15 by plethysmometer analysis (reference value: 166.5 +/- 6.0%); format: functional
Mus musculus = assay: Acute toxicity in Balb/C mouse assessed as adhesion of organs at 600 mg/kg, po; format: organism-based; conditions: in vivo
How it was run: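 Fixed dose procedure following OECD guideline; Balb/C mice (20-35 g) fasted 16 h, groups of 5 given single oral doses stepwise at 600, 400 and 200 mgKg-1; survival and clinical signs of pain, suffering and impending death recorded per OECD guidance.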

NCI-H460 = assay: Antiproliferative activity against human NCI-H460 cells assessed as growth inhibition after 48 hrs by SRB assay; format: functional; conditions: NCI-H460, 48 h; how it was run: as §1

S=C(N/N=C/c1cccs1)Nc1ccc(Br)cc1
Activity (786-0 [1]): 35.7% | GI50 (MCF7): < 0.74 µM | Activity (786-0 [2]): 15.5% | Activity [3]: 75.1% | Activity [4]: 75.8% | Activity [5]: 39.4% | Activity [6]: 118.6% | Activity (Mus musculus): Toxic | GI50 (NCI-H460): 4.7 µM
